Source: PubChem
GSTO1 counter = blocks human GSTO1 in RBBP9 counter-screen. actives 1.1% (n = 300,000). AID 1974. recombinant GSTO1, activity-based probe fluorescence polarization. P78417. inhibition, % at 5.96 µM;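 active = inhibition above the campaign mean inhibition plus 3 SD, cut at about 35% in these data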;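 also: 0% = GSTO1-1 with DMSO and 100% = wells lacking GSTO1-1 enzyme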
Target sequence (P78417 whole entry, looked up): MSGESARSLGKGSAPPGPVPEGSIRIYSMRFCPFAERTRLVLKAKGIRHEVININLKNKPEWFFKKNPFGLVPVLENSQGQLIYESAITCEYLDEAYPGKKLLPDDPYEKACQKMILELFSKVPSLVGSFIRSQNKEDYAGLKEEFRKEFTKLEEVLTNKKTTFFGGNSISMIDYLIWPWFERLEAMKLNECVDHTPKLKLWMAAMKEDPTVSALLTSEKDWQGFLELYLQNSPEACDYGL
PRMT1 FP inh = inhibitors of human PRMT1. Q99873. recombinant PRMT1, activity-based probe fluorescence polarization. inhibition, % at 2.79 µM. actives 1.3% (n = 370,000). AID 652257;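 active = inhibition above about 21% made by adding two undisclosed values, limit read from the data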
Apaf-1 inh = blocks human Apaf-1 apoptosome activity. O14727. AID 489030. reconstituted apoptosome caspase-3 activity, DEVD-Rh110 fluorescence. inhibition, % at 20 µM. actives 0.71% (n = 330,000); active = inhibition of at least 40% at 20 µM;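 also: plate controls were DMSO wells for no effect and DEVD-CHO caspase inhibitor wells for full effect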
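System: Apoptosome proteins | Medium: Hepes pH 7.5 with detergent and BSA | Also added: Cytochrome c trigger plus (Z-DEVD)2-Rh110 caspase-3 substrate | Incubation: 30 min compound preincubation, 50 min activation, room temperature | Detection: Rhodamine 110 fluorescence at Ex 480/Em 540 nm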
PAD4 FP inh = PAD4 (human) enzyme inhibition; inhibition, % at 6.36 µM; AID 485272; actives 0.41% (n = 330,000); Q9UM07; recombinant PAD4, RCA probe fluorescence polarization;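 active = percent inhibition above a cutoff equal to the mean of all tested compounds plus 3 SD, cut at about 15% in these data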;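 also: 0% = PAD4 with RCA probe and DMSO and 100% = probe without PAD4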
TDP2 absorb = TDP2 (human) inhibition, absorbance primary screen. recombinant TDP2, T5PNP hydrolysis, p-nitrophenol absorbance 415 nm. O95551. inhibition, % at 12.8 µM. actives 0.34% (n = 370,000);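 active = inhibition above the mean of all tested compounds plus 3 SD, set per campaign, cut at about 25% in these data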;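 also: 0% = DMSO with enzyme and 100% = buffer with substrate but no TDP2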
Target sequence (O95551 whole entry, looked up): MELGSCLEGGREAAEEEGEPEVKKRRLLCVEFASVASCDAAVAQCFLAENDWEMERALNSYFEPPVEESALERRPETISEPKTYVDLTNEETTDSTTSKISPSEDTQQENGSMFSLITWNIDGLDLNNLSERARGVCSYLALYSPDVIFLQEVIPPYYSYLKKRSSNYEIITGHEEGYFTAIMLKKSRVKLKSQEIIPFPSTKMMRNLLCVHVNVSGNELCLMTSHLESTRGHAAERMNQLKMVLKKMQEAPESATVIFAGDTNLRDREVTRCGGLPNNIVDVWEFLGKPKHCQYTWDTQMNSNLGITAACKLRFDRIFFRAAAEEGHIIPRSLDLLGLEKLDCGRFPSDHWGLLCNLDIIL
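System: recombinant human TDP2 / Amount: 120 nM TDP2 per well / Also added: 5 mM T5PNP chromogenic substrate / Doses: 12.8 µM single point, 1% DMSO / Incubation: 2 h at 37 °C / Detection: p-Nitrophenol epi absorbance / Evaluation: % inhibition relative to enzyme-containing and enzyme-free wells / Repeats: singlicate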
PRMT1 inh conf = PRMT1 (human) inhibition, FP confirmation | shares compounds with PRMT1 FP inh | recombinant His-PRMT1, activity-based probe fluorescence polarization | inhibition, % at 2.79 µM | actives 42% (n = 3,300);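 active = mean inhibition across replicates above the hit cutoff derived for the earlier primary screen, cut at about 22% in these data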
The depositor's hits bear a star; nt = not tested or not shown. An excerpt weighted towards active compounds, which were near 2.6% of everything screened.

SMILES | GSTO1 counter | PRMT1 FP inh | Apaf-1 inh | PAD4 FP inh | TDP2 absorb | PRMT1 inh conf
CCCc1cc2c(O)ccc(O)c2c(=O)o1 | nt | 17 | nt | nt | 8 | nt
CC12CCC(C(=O)N(CSC(=S)N/N=C\c3ccccc3O)C1=O)C2(C)C (centres undefined) | -17 | 25* | -1 | -3 | -8 | 3
O=C(/C=C/c1ccccc1)c1cc(Br)ccc(=O)c1O | 20 | 34* | 11 | -1 | -3 | 28*
CCC(C)(C)n1nnnc1C(c1ccc2ncccc2c1)N1CCN(c2ccc(O)cc2)CC1 (centres undefined) | 16 | 27* | -2 | 6 | -6 | 2
O=C1CC[C@@H](O)CCN1CC[C@H](Sc1ccccc1)c1ccccc1 | 2 | -1 | -6 | -6 | -10 | nt
Cc1cc2ccccc2n1CCNC(=O)c1ccc(Br)o1 | 1 | 27* | 19 | 3 | 7 | 1
COc1ccc(OC)c(C2c3[nH]c4ccccc4c3C[C@H]3C(=O)N(CCCOC(C)C)CC(=O)N23)c1 (some centres undefined) | 4 | 5 | 9 | -1 | 2 | nt
Cc1nn(C)c(-c2n[nH]c(=S)n2Cc2ccco2)c1Cl | 0 | 28* | 5 | 2 | 1 | 3
O=C(Nc1ccccc1)N1CCc2scc[n+]2-c2ccccc21 | 1 | 56* | 4 | 1 | -11 | 19
Cc1cccn2c(=O)c3cc(C#N)c(=NC(=O)c4ccncc4)n(CCCOC(C)C)c3nc12 | 0 | 26* | 17 | 1 | 2 | 2
CC1(C)CC(=O)C(C=Nc2ccc(C(=O)c3ccccc3)cc2N=CC2=C(O)CC(C)(C)CC2=O)=C(O)C1 | -4 | 77* | 9 | -11 | -15 | 0
Cc1ccc(C(=O)Nn2c(O)c(C=C3N=c4ccccc4=N3)sc2=S)cc1 | 0 | 55* | -2 | -6 | -29 | 5
O=C(NN1C(=O)C2C3C=CC(O3)C2C1=O)c1cccc(O)c1 (centres undefined) | 0 | 54* | -5 | 3 | -24 | 0
O=C(Nc1ccc(N2CCOCC2)c2nonc12)C1CCCC1 | 4 | -2 | 21 | -10 | 7 | nt
O=[N+]([O-])c1cc(-c2ccc(/C=N/c3nc4ccccn4c3-c3ccco3)o2)ccc1Cl | 17 | 41* | 14 | 2 | -3 | 1
O=C(COc1ccccc1)Nc1ccc(S(=O)(=O)Nc2ccccn2)cc1 | -3 | 32* | 7 | 8 | -4 | 13
CCOC(=O)c1csc(NC(=O)C2CCCN(S(=O)(=O)c3ccc(C)cc3)C2)n1 (centres undefined) | nt | 0 | nt | nt | 9 | nt
NCCSC1CC(=O)N(Cc2ccc(F)cc2)C1=O (centres undefined) | -1 | 27* | -23 | -6 | -5 | 11
COc1ccccc1-c1nnc(SCC#CCOC(=O)c2ccc(F)cc2)o1 | nt | 8 | nt | nt | -11 | nt
COC(=O)[C@H](C)NC(=O)N1CCC(Cc2ccccc2)CC1 | -6 | -2 | -2 | 5 | 10 | nt
COC(=O)c1c(N2C(=O)CC(Sc3ccccc3C(=O)O)C2=O)sc2c1CCCC2 (centres undefined) | 8 | 55* | 16 | 10 | -1 | 48*
CCCC(=O)Nc1cc(OC)c(NC(=S)Nc2cccc(C)c2)cc1OC | nt | 39* | nt | nt | 6 | -5
O=C(NC1CC1)C1CCN(c2nc3ccccc3s2)CC1 | 4 | -11 | 1 | -4 | -6 | nt
CSCSC1=C(C#N)C(c2ccccc2Cl)C(C(C)=O)=C(C)N1 (centres undefined) | 4 | 27* | 3 | -5 | -18 | 4
Cc1ccccc1N1C(=O)CC(N2CCC(C(N)=O)CC2)C1=O (centres undefined) | 2 | 73* | -5 | -1 | 18 | -3
SMILES | GSTO1 counter | PRMT1 FP inh | Apaf-1 inh | PAD4 FP inh | TDP2 absorb | PRMT1 inh conf
O=C(NC1CC1)C1=C[C@@H](c2ccc(C(F)(F)F)cc2)C[C@@H](OCCCCO)O1 | 3 | 0 | 3 | -3 | 3 | nt
CC(=Nc1ccc(C)cc1C)c1sc2ccccc2c1O | 7 | 27* | 13 | 5 | -8 | 16
Cc1ccccc1N1C(=O)CC(Sc2nnc(-c3ccccc3)o2)C1=O (centres undefined) | -6 | 83* | 2 | -3 | -10 | 68*
N#Cc1c(SCC(=O)Nc2nccs2)sc2c(O)cc(=O)[nH]c12 | 3 | 51* | 8 | -18 | 14 | 27*
CSc1ncc(C(=O)Nc2cccc(Cl)c2)c(C)n1 | nt | -3 | 13 | nt | 11 | nt
CCN(Cc1ccccc1)C(=O)CCS(=O)(=O)c1ccc2c(c1)CCN2C(C)=O | 3 | 3 | -16 | -3 | 4 | nt
O=C(COC(=O)c1ccccc1C(=O)N1CCN(c2ccccc2)CC1)Nc1ccc(F)cc1 | -1 | 9 | 5 | 0 | 9 | nt
COC[C@H]1CCCN1c1ccc2c(c1)O[C@@H](COCc1ccccc1)CN([C@H](C)c1ccccc1)S2(=O)=O | nt | 9 | nt | nt | -6 | nt
COC(=O)C1CN(Cc2cn(Cc3ccc(Cl)cc3)nn2)CCS(=O)(=O)N1Cc1ccc(OC)cc1 (centres undefined) | nt | 3 | nt | nt | 2 | nt
NC(=O)/C(=C\c1ccco1)NC(=O)c1ccco1 | nt | 20 | nt | nt | -8 | nt
N#CC1=C(SCC(=O)c2ccccc2)NC2=C(C(=O)CCC2)C1c1ccco1 (centres undefined) | 1 | 35* | 16 | -4 | -7 | 3
CCCCn1c(=O)[nH]c2nc3cc(N)ccc3nc2c1=O | 25 | 149* | nt | 14 | -10 | 143*
COc1cc2oc3cc(C#Cc4ccc(N)cc4)ccc3c(=O)c2cc1OC | -15 | 4 | -4 | 2 | -14 | nt
COc1ccc(CNC(=O)CS(=O)CC(=O)O)cc1OC (centres undefined) | 8 | 4 | -7 | 3 | 10 | nt
CC1(C)C(c2ccccc2)=NC(c2ccc(Br)cc2)N1O (centres undefined) | -1 | 13 | 1 | 1 | -6 | nt
Cc1ccc(C(=O)NN2C(=O)C3C4C=CC(C4)[C@@H]3C2=O)cc1 (some centres undefined) | 1 | 5 | -16 | 3 | -1 | nt
O=C(Nc1cccc(-c2cnc3ccccc3n2)c1)c1ccco1 | -2 | -1 | -2 | -2 | -2 | nt
Cc1ccc(Nc2nc(-c3ccc(S(=O)(=O)N4CCOCC4)cc3)cs2)cc1 | 12 | 26* | -13 | 1 | -11 | -1
COc1ccc(C2Nc3ccccc3C(=O)N2Cc2ccco2)cc1COc1c(C)cc(NC(C)=O)cc1C (centres undefined) | nt | 1 | nt | nt | -13 | nt
Cc1ccc(C2(C)NC(=O)N(CC(=O)Nc3nc(-c4ccccn4)cs3)C2=O)cc1 (centres undefined) | -7 | 26* | 5 | -1 | -3 | 38*
COc1cc(NC(=O)c2ccccc2)c(C)cc1NC(=O)CSc1nnc(COc2ccccc2)n1Cc1ccco1 | nt | -4 | nt | nt | -3 | nt
COc1ccc(S(=O)(=O)N2CCCCCC2)cc1C(=O)N(C)Cc1cccs1 | 5 | 1 | 7 | -1 | -7 | nt
O=C(Cc1cccs1)N/N=C/C=C\c1ccco1 | 7 | 11 | 13 | 1 | 3 | nt
CCCCNC(=O)C1C(c2ccc(OC)cc2)=Nc2ccccc2N1C(=O)Cc1cc(OC)cc(OC)c1 (centres undefined) | nt | 1 | nt | nt | 9 | nt
